Rows were chosen to be rich in hits. Some 3.1% of all compounds tested hit in one or more screens of this group.
F508del corr – correctors of CFTR F508del function in bronchial epithelial cells | CFBE cells, YFP halide quenching; stimulated with forskolin plus potentiator P3; % fluorescence drop versus neutral controls | activity (quench increase), % at 7.58 µM | 350,000 compounds, 0.36% hits | AID 720511;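 active = mean added fluorescence quench of at least 8% versus neutral control, with both replicates also reaching 8%; inconclusive = only one of the mean or replicate conditions met; inactive = mean below 8% and not both replicates reaching 8%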;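 also: cells transiently co-express mutant CFTR-F508del with the halide-sensitive YFP; corrector assay measuring rescue of mutant channel to the surface after 24 h compound exposure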
miR122 inh – miR-122 inhibition in Huh7 cells; Huh7 miR-122 Renilla luciferase sensor, 48 h; neutral wells = 0, positive control = 100; 340,000 compounds, 0.3% hits; activation (reporter increase), % at 12.5 µM;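 active = mean replicate activation score at least 90 and every replicate individually at or above 90; inconclusive = only one of the two criteria met; inactive = neither criterion met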;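 also: higher luciferase means less miR-122 activity so hits act as miR-122 inhibitors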
Cneo AK release – causes C. neoformans cell lysis. adenylate kinase release luminescence, 4 h; normalised: neutral wells 0, clomiphene wells 100. 360,000 compounds, 0.2% hits. AID 651654. lysis activity, % at 15 µM;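 active = mean lysis activity across replicates of at least 80%, whatever share of replicates individually reach that level; inactive = mean lysis activity below 80%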
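read-out = cell lysis signal | test system = log-phase Cryptococcus neoformans yeast cells | input = cells at 5 × 10^6 per mL | medium = fresh YPD growth medium | signal = luminescent adenylate kinase detection reagent | timing = 4 h at 37 °C static, read 1 h later | dosing = single dose | controls = Clomiphene as positive lysis control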
GSIS activator – GLuc luminescence reporter in INS-1E cells, primary screen for activators of glucose-dependent secretion of insulin | INS-1E GLuc reporter insulin secretion, 2-3 h | activation, % at 16.6 µM | 370,000 compounds, 0.61% hits | AID 743287;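 active = lowest replicate activation of at least 40%, so every replicate reaches that level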
Ecoli rRNA inh – inhibitors of bacterial rRNA selective over humanized ribosomes. AID 720706. E. coli WT GFP vs humanized-ribosome RFP mutants, fluorescence, 24 h; active compounds read low; DMSO median 0, no signal -100. GFP signal change (wild-type ribosome), % (no concentration beside the values). 350,000 compounds, 1.6% hits;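 active = significant combined selectivity score with lowered wild-type GFP, culture density cut under 30%, mutant RFP and density less affected; inactive = any of these conditions unmet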
HIV Env fusion – HIV envelope-mediated fusion inhibition; 360,000 compounds, 1.1% hits; inhibition, % at 12.3 µM; HeLa-JRFL Env/CEM21 cell fusion, luciferase;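 active = mean replicate inhibition score of at least 50 and every replicate individually at or above 50; inconclusive = only one of the two criteria met; inactive = mean below 50 and not all replicates reaching 50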
AID977621 – growth inhibition of wild-type GFP E. coli, dose response, H69 mutant RFP, cherry-pick; E. coli wild-type GFP strain growth, fluorescence, 24 h; shares compounds with Ecoli rRNA inh; 1,900 tested, under 10 active; activity change, negative = inhibition at 50 µM;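 active = Wild-type ribosome reporter drop at least double the humanized mutant ribosome reporter drop, growth loss under a set limit; inconclusive = no clear call, values can overlap the other calls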;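 also: wild-type GFP and H69 mutant RFP strains grown together 50/50 in each well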
AID977628 – E. coli growth inhibition, wild-type GFP versus h24 humanized RFP strain, dose response, h24 mutant RFP vs wild-type GFP, cherry-pick; shares compounds with Ecoli rRNA inh; E. coli WT GFP strain growth, fluorescence, 24 h; activity change, negative = inhibition at 50 µM; 1,900 tested, under 10 active; AID 977628;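 active = compound lowering the normal-ribosome reporter at least twice as much as the humanized-ribosome reporter, growth loss under a set limit; inconclusive = no clear call, values can overlap the other calls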;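 also: wild-type GFP and h24 humanized RFP strains co-cultured 1 to 1 per well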
A number is an active result; . = inactive; ? = inconclusive; / = not tested or not shown.

SMILES	F508del corr	miR122 inh	Cneo AK release	GSIS activator	Ecoli rRNA inh	HIV Env fusion	AID977621	AID977628
C(=C(c1ccccc1)c1ccccc1)c1ccccn1	.	.	.	.	-39	.	.	/
COCCN(Cc1cc2cc(C)ccc2n2nnnc12)C(=S)Nc1ccc(C)cc1	.	.	/	.	.	.	/	/
CCC(C(=O)Nc1cccc(OC)c1)n1nc(C)c2c(C)n(-c3ccccc3)nc2c1=O (centres undefined)	.	.	.	.	.	.	/	/
Fc1ccc(C2C3=C(Nc4ncnn42)c2ccccc2OC3c2ccncc2)cc1 (centres undefined)	/	.	.	/	/	.	/	/
C[C@@H]1CN([C@@H](C)CO)C(=O)c2cc(NC(=O)Nc3cccc4ccccc34)ccc2O[C@@H](C)CCCCO[C@H]1CN(C)C(=O)CCCN(C)C	.	.	.	.	.	.	/	?
CC(C)NC(=O)N(C)C[C@@H]1Oc2ccc(NS(C)(=O)=O)cc2CC(=O)N(C)C[C@@H]1C	/	/	/	.	.	/	/	/
CCn1c(COc2cccc(OC)c2)nnc1SCC(=O)Nc1cc(OC)ccc1OC	/	.	.	.	-23	.	.	.
COc1ccc(N=Cc2c(O)n(-c3cccc(C)n3)c(=O)c3ccccc23)cc1	/	.	.	.	/	.	/	/
CC(C)C#Cc1cnc2c(c1)C(=O)N([C@@H](C)CO)C[C@H](C)[C@H](CN(C)C(=O)c1ccccc1F)O2	.	.	.	.	.	.	/	/
CCN(Cc1ccccc1)C(=O)COC(=O)c1cnc(C)cn1	.	.	.	.	.	.	/	/
COc1cc2c(cc1OC)CN(C(=O)c1cc(Cl)nc(Cl)c1)CC2	.	.	.	.	.	.	/	/
COc1ccc(Nc2c3c(nc4ccccc24)CCC3)c(OC)c1	.	.	.	.	.	.	/	/
O=C(CSc1nnc(-c2ccccc2F)n1C1CC1)Nc1cccnc1Cl	/	.	.	/	-16	.	.	.
O=C(C1CC1)N1[C@@H]2CN(S(=O)(=O)c3ccccc3)c3ccccc3[C@@H]2[C@@H]1CO	.	.	.	.	.	/	/	/
Cc1ccc(S(=O)(=O)Nc2ccc3c(c2)C(=O)N([C@@H](C)CO)C[C@@H](C)[C@H](CN(C)C(=O)c2ccccc2)OCCCC[C@@H](C)O3)cc1	.	.	.	.	-22.6	.	.	.
N#Cc1ccccc1OCC(=O)Nc1cccc(S(=O)(=O)N2CCCC2)c1	.	/	/	.	.	/	/	/
C=CC[C@]1(C(=O)N(C)C)N=C(c2ccc(OCCCO)cc2)O[C@H]1c1ccccc1	.	/	.	/	/	.	/	/
Cc1ccc(S(=O)(=O)Nc2ccc3c(c2)C(=O)N([C@H](C)CO)C[C@@H](C)[C@H](CN(C)C(=O)c2ccccc2)OCCCC[C@@H](C)O3)cc1	.	.	.	.	-15.9	.	.	?
CCOC(=O)c1cc(-c2ccc(OC)cc2)n[nH]1	.	/	/	.	-25	.	.	.
O=C(CN(CCO)c1ccccc1)Nc1cccc(S(=O)(=O)N2CCCC2)c1	.	/	.	.	-22.9	.	/	?
CCN(CC)S(=O)(=O)c1cc(NC(=O)C(C)N2CCN(Cc3ccc4c(c3)OCO4)CC2)ccc1C (centres undefined)	.	.	.	.	-21	/	?	/
C[C@@H]1CN([C@@H](C)CO)C(=O)c2cc(NC(=O)CCCN(C)C)ccc2O[C@@H](C)CCCCO[C@@H]1CN(C)S(=O)(=O)c1ccccc1	.	.	.	.	.	.	/	/
Cc1ccc(S(=O)(=O)N[C@@H]2CC[C@@H](CC(=O)N3CCc4ccccc4C3)O[C@@H]2CO)cc1	.	.	.	.	.	.	/	/
CCOc1ccc(OCc2ccc(C(=O)N3CCCC3)o2)cc1	.	.	.	.	-17	/	.	.
C[C@H]1CN([C@@H](C)CO)C(=O)c2cccc(NS(=O)(=O)c3cn(C)cn3)c2O[C@@H]1CN(C)Cc1ccncc1	.	.	.	.	.	/	/	/
SMILES	F508del corr	miR122 inh	Cneo AK release	GSIS activator	Ecoli rRNA inh	HIV Env fusion	AID977621	AID977628
CC(=O)c1cnn(-c2ccccc2)c1C	.	.	/	.	.	.	/	/
CN(CC(=O)Nc1ccc(F)cc1)C(=O)COc1ccc([N+](=O)[O-])cc1Cl	.	.	.	.	-23.8	.	.	.
O=C1CCCCn2cc(nn2)COC[C@H](c2ccccc2)N1	/	/	/	.	.	/	/	/
Cc1ccc(CNS(=O)(=O)c2ccc3c(c2)NC(=O)CS3)cc1	.	.	.	.	-20	.	?	/
CCc1ccn2cc(-c3ccc4c(c3)OCO4)nc2c1	.	.	.	.	-26	.	.	/
C[C@@H]1CCCCO[C@@H](CN(C)S(C)(=O)=O)[C@@H](C)CN([C@H](C)CO)C(=O)c2cc(NS(=O)(=O)c3cccs3)ccc2O1	.	.	.	.	.	.	/	/
O=C(O)CC(CC(=O)Nc1ccc2ccccc2n1)c1ccccc1 (centres undefined)	.	/	/	.	-20	.	.	.
C[C@@H]1CN(C)C(=O)Cc2cc(N)ccc2O[C@@H]1CN(C)S(C)(=O)=O	/	/	/	.	.	/	/	/
Fc1cccc(/C=N/Nc2nncc3ccccc23)c1	.	.	.	.	.	.	/	/
O=[N+]([O-])c1cccc(-c2ccc(CN3CCN(c4ccccc4)CC3)o2)c1	.	.	.	/	.	.	/	/
Cc1cc2ccccn2c1C(=S)NC(=O)c1ccccc1	/	.	.	/	/	.	/	/
C[C@H](CO)N1C[C@H](C)[C@H](CN(C)C(=O)NC2CCCCC2)Oc2ccc(NC(=O)CCCN(C)C)cc2C1=O	.	.	.	.	.	.	/	/
CCCNC(=O)[C@H]1[C@H](CO)[C@H]2Cn3c(ccc(-c4ccncc4)c3=O)[C@@H]1N2Cc1ccccc1F	/	/	.	.	.	.	/	/
